From ChEMBL document CHEMBL1154181 (J Med Chem, 2009)

Tested on: Mus musculus
Test: Antinociceptive activity against radiant heat-induced nociception in po dosed CD1 mouse assessed as increase in tail withdrawal latency measured after 15 to 120 mins postdose by tail flick test
Format: functional
Method in brief: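 Male CD-1 mice, 25–30 g; oral dosing. Radiant heat focused 3–4 cm from tail tip of hand-restrained mice; tail withdrawal latency recorded, cutoff 15 s at 15 V. Baseline = mean of three readings 15 min apart; latency at 15–120 min.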

`CN1CC[C@]23c4c5ccc(O)c4O[C@H]2[C@@H](O)C=C[C@H]3[C@H]1C5` [MORPHINE] was tested, and the ED50 was 3.5 mg/kg.

Tested on: Mus musculus
Test: Antinociceptive activity against thermal nociception in po dosed CD1 mouse assessed as increase in latency period to elicit jumping or hind paw licking measured after 15 to 90 mins postdose by hot plate method
Format: functional

For `CN1CC[C@]23c4c5ccc(O)c4O[C@H]2[C@@H](O)C=C[C@H]3[C@H]1C5` [MORPHINE], the ED50 was 6.9 mg/kg.

Tested on: Mus musculus
Test: Antinociceptive activity against radiant heat-induced nociception in icv dosed CD1 mouse assessed as increase in tail withdrawal latency measured after 15 to 120 mins postdose by tail flick test
Format: functional
Method in brief: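 Male CD-1 mice anesthetized with ketamine-xylazine (80 + 10 mg/kg ip). Dosed into the right lateral ventricle (+2 mm ML, −0.3 mm AP to bregma, 2 mm depth). Tail flick with radiant heat, cut-off 15 s. Latency read at 15–120 min as %MPE.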

Compared with `C=Cc1c(C)nn(CCCN2CCN(C)CC2)c(=O)c1N`, `C=Cc1c(C)nn(CCCN2CCC(C)CC2)c(=O)c1N` is higher in ED50: 8.7 µg for the first, 26.4 µg for the second.

First: C=Cc1c(C)nn(CCN2CCN(c3ccc(C)cc3)CC2)c(=O)c1N
Second: C=Cc1c(C)nn(CCN2CCN(c3ccc(OC)cc3)CC2)c(=O)c1N
The ED50 of the first is higher: 26.1 µg for the first, 11.9 µg for the second.

Going from `Cc1ccc(N2CCN(CCCn3nc(C)ccc3=O)CC2)cc1` to `Cc1ccc(N2CCN(CCCn3nc(C)cc(N)c3=O)CC2)cc1`, the ED50 falls from 13.8 µg to 4.9 µg.

Compared with `C=Cc1c(C)nn(C)c(=O)c1NCCN1CCN(c2ccc(C)cc2)CC1`, `C=Cc1c(C)nn(CCCN2CCN(c3ccc(Cl)cc3)CC2)c(=O)c1N` is lower in ED50: 24.1 µg for the first, 15.4 µg for the second.

Going from `C=Cc1cnn(CCCN2CCN(c3ccc(C)cc3)CC2)c(=O)c1N` to `C=Cc1c(C)nn(CCCN2CCN(c3ccc(OC)cc3)CC2)c(=O)c1N`, the ED50 falls from 25.1 µg to 12.6 µg.

Compared with `C=Cc1c(C)nn(CCCN2CCN(c3cccc(C)c3)CC2)c(=O)c1N`, `C=Cc1c(C)nn(CCCN2CCN(c3cccc(Cl)c3)CC2)c(=O)c1N` is lower in ED50: 51.55 µg for the first, 23.7 µg for the second.

Going from `Cc1ccc(N2CCN(CCCn3cc(-c4ccncc4)cc(N)c3=O)CC2)cc1` to `Cc1ccc(N2CCN(CCCn3nc(-c4ccccc4)c(-c4csc(C)n4)c(N)c3=O)CC2)cc1`, the ED50 rises from 7.6 µg to 48.3 µg.

Compared with `Cc1ccc(N2CCN(CCn3nc(-c4ccccc4)c(-c4csc(C)n4)c(N)c3=O)CC2)cc1`, `Cc1ccc(N2CCN(CCn3nc(C)c(-c4ccn[nH]4)c(N)c3=O)CC2)cc1` is lower in ED50: 25.1 µg for the first, 16.9 µg for the second.

First: CN1CC[C@]23c4c5ccc(O)c4O[C@H]2[C@@H](O)C=C[C@H]3[C@H]1C5 [MORPHINE]
Second: C=Cc1sc(=O)n(CCCN2CCN(c3ccc(C)cc3)CC2)c1C
The ED50 of the first is lower: 1.1 µg for the first, 5.1 µg for the second.

`C=Cc1c(C)nn(CCCN2CCN(c3cccc(OC)c3)CC2)c(=O)c1N` gave an ED50 of 72.6 µg.
